# Shown are actives, neighbours in structure and some others; about 2.5% of the full set was active somewhere.
# ABHD5-PLIN5 inh = inhibitors of human ABHD5-perilipin-5 interaction | Split G. princeps luciferase complementation, luminescence, 4 h | inhibition, % at 4 µM | hit rate 0.78% among 360,000 | AID 602281;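 active = inhibition above the mean inhibition across every tested compound plus 3 SD, cut at about 22% in these data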
# GRK2 inh = inhibitors of human GRK2 displacing RNA aptamer; P25098; bead flow cytometry, FAM-aptamer displacement from GRK2; inhibition of aptamer binding, % at 10 µM; hit rate 0.59% among 330,000; AID 488847;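 active = inhibition of aptamer binding above 40%, roughly 3 SD of noise, on plates passing a quality check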;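 note: median bead fluorescence of bound FAM aptamer so fluorescent compounds give negative values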
# B2AR ag = human beta-2 adrenergic receptor agonism by FAP. AID 504454. P07550. response, % (test concentration not listed). Am2.2-beta2AR cells, FAP receptor internalization, flow cytometry. hit rate 0.43% among 340,000;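 active = response above a set limit, near 3 SD of response in nonfluorescent compounds, cut at about 42% in these data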
# Target sequence (P07550 whole entry, looked up): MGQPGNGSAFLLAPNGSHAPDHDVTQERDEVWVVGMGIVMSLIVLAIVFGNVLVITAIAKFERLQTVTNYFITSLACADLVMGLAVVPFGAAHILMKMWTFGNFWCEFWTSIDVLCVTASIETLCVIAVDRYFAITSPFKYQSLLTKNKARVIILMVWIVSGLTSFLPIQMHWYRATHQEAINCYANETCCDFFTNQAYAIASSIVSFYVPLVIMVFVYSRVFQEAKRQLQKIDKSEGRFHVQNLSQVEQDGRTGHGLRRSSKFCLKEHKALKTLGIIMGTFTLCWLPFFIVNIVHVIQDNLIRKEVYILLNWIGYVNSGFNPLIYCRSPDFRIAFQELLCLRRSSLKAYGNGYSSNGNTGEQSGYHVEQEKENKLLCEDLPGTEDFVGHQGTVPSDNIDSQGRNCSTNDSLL
# NadD inh = NadD (S. aureus) enzyme inhibition. purified NadD enzyme, colorimetric absorbance read-out. AID 602399. inhibition, % at 20 µM. hit rate 0.78% among 360,000; in the data active = inhibition above about 26%
# SENP1 FRET inh = SENP1 (human) catalytic domain inhibition. Q9P0U3. recombinant SENP1 catalytic domain, CyPet-SUMO1-YPet FRET cleavage. inhibition, % at 10 µM. hit rate 0.21% among 360,000. AID 624204;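 active = inhibition at least 30% at 10 µM, raw YFP signal under a set limit, fluorescence ratio 0.5 to 1.5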
#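 Test system: human SENP1 catalytic domain; medium: Tris pH 8 buffer plus EDTA, NaCl, BME, BSA, NP40, catalase; incubation: 50 min reaction at room temperature; technique: FRET, CFP and YFP emission; controls: no-enzyme low control and enzyme-plus-DMSO high control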
# ABHD5-PLIN5 conf = ABHD5-PLIN5 interaction inhibition, confirmed | hit rate 67% among 2,200 | AID 651612 | shares compounds with ABHD5-PLIN5 inh | inhibition, % at 4 µM | biochemical ABHD5-PLIN5 interaction, luminescence; in the data active = inhibition above about 23%
# HNF4 split-luc = active in HNF4 split-luciferase counter-screen for ABHD5-PLIN5 inhibitors | hit rate 77% among 2,200 | inhibition, % at 4 µM | shares compounds with ABHD5-PLIN5 inh | HNF4 dimerization, luminescence, biochemical;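 active = mean inhibition across replicate wells exceeding the computed hit threshold, cut at about 13% in these data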;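 note: light from luciferase halves that rejoin when HNF4 fusion proteins dimerize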
# Numbers stand for hits; n = inactive; x = no result given.
SMILES,ABHD5-PLIN5 inh,GRK2 inh,B2AR ag,NadD inh,SENP1 FRET inh,ABHD5-PLIN5 conf,HNF4 split-luc
CC(=O)c1ccc(OCc2cn(CC(=O)c3ccc(O)cc3)nn2)c(C)c1,n,x,x,n,n,x,x
Cc1cccc2c1NC(=O)/C2=C\C(=O)c1cccs1,53,n,n,n,n,78,85
Cc1ccc(C(=O)N/C(=C\c2ccc(-c3cc(Cl)ccc3Cl)o2)C(=O)NCc2cccnc2)cc1,n,n,n,n,n,x,x
Cc1cc(/C=C2\SC(=S)NC2=O)c(C)n1-c1ccccc1,n,n,n,n,n,x,x
O=[N+]([O-])c1cc(S(=O)(=O)Nc2ccccc2)ccc1N1CCN(c2ccc(O)cc2)CC1,n,n,n,n,n,x,x
O=C(NCc1cccnc1)/C(=C\c1ccc(-c2cccc(Cl)c2)o1)S(=O)(=O)c1ccccc1,82,n,n,n,n,97,88
O=C(c1ccc(OC2CCN(Cc3cccc(F)c3)CC2)cc1)N1CCCCC1,n,n,n,n,n,x,x
C#CCOCCOCCOCCNc1nc(N2CCN(C(=O)CCCCCCCCCCNC(=O)Cn3cc(C[C@@H](C)O)nn3)CC2)nc(N2CCN(C(=O)CCCCCCCCCCNC(=O)[C@@H]([C@H](C)O)n3cc(C)nn3)CC2)n1,97,n,n,n,n,n,n
O=C(N/N=C/c1cccnc1)c1ccc(O)cc1,n,n,n,n,n,x,x
CC(C)C(C)NC(=O)CSc1nc2scc(-c3ccco3)c2c(=O)n1-c1ccccc1 (stereo not drawn),37.6,n,n,n,n,n,15.0
O=[N+]([O-])/C=C/c1cn(Cc2ccccc2)c2ccccc12,31,n,83,n,n,101,99
O=C1Nc2ccc(Br)cc2/C1=C/C1CC=CCC1 (stereo not drawn),25.2,n,n,n,n,52.7,38.1
Cc1cc2c(=O)n(C)c(SCC(=O)Nc3ccc(F)cc3)nc2s1,n,x,n,n,n,x,x
CCC(c1ccc(O)c(O)c1)C(CC)c1ccc(O)c(O)c1 (stereo not drawn),n,x,n,n,n,x,x
C#CCOCCOCCOCCNc1nc(N2CCN(C(=O)CCCCCCCCCCNC(=O)Cn3cc(CCCCCN)nn3)CC2)nc(N2CCN(C(=O)CCCCCCCCCCNC(=O)Cn3cc(C[C@@H](C)O)nn3)CC2)n1,47,n,72,n,n,n,n
Cc1cccc(C(=O)OC2CCCN(C)C2)c1C (stereo not drawn),n,n,n,n,n,x,x
Cc1nn(-c2ccc(F)cc2)c(Cl)c1C(=O)OC(C)C(=O)N(C)C1CCCCC1 (stereo not drawn),n,n,n,n,n,x,x
CCCCn1c(-c2cccnc2)nc2cc3[nH]c(=O)c(C(C)C)nc3cc21,n,n,n,n,n,x,x
CCN(CC)c1ccc(C(=C2C=CC(=[N+](CC)CC)C=C2)c2ccc(N(CC)CC)cc2)cc1,64.4,x,82.1,n,n,57.8,58.4
CC[C@@H](C)[C@H](NC(=O)OC(C)(C)C)c1nnc(S(=O)(=O)Cc2cc(C)ccc2C)o1,60.9,n,n,n,n,72.2,102.0
CCOC(=O)C(NC(=O)c1ccccc1Cl)(Nc1sc2c(c1C(N)=O)CCC2)C(F)(F)F (stereo not drawn),24,x,n,n,n,23,27
COc1ccccc1N(C(C)=O)C1=C(Cl)C(=O)c2ccccc2C1=O,93,x,x,n,n,100,111
CCc1cc(C(c2cccc(OC)c2)N2CCOCC2)c(NC(=O)c2ccccc2)s1 (stereo not drawn),n,n,n,n,n,x,x
COc1cc2sc(-c3ccc(S(C)(=O)=O)cc3)c(C(=O)NCc3ccc(C)o3)c2cc1OC,33,n,n,n,n,n,20
O=C(C=C1SCCS1)/C=C/c1ccco1,31,n,n,n,n,44,48
SMILES,ABHD5-PLIN5 inh,GRK2 inh,B2AR ag,NadD inh,SENP1 FRET inh,ABHD5-PLIN5 conf,HNF4 split-luc
COCCN(CC(=O)Nc1cccc(C)c1C)C(=O)c1cc2c(s1)CCC2,n,n,n,n,n,x,x
CCOc1ccc(OCC)c(NC(=O)C2CCN(c3cnccn3)CC2)c1,n,n,n,n,n,x,x
COc1ccc(CN(C(=S)Nc2ccccc2)C2CC(=O)N(c3ccc(F)cc3)C2=O)cc1 (stereo not drawn),n,n,n,n,n,x,x
C/C(=C/c1ccccc1)C(=O)N1CCN(c2ccccc2F)CC1,n,n,n,n,n,x,x
CCCCSCCCNC(=O)c1ccc(CS(=O)(=O)c2ccc(OC)cc2)o1,n,n,n,n,n,x,x
O=[N+]([O-])c1ccc(N2CCN(S(=O)(=O)c3ccccc3)CC2)cc1NCCN1CCOCC1,23,n,n,n,n,n,n
Cc1cc(C)nc(N2N=C(C(C)(C)C)CC2=O)n1,37.5,n,n,n,n,n,26.3

# Screening results deposited in PubChem by several laboratories.
